Reference: ChEMBL document CHEMBL1629494, “New amino acid esters of salicylanilides active against MDR-TB and other microbes” (Eur J Med Chem, 2010)
Values after ≈ are worked out from the molar mass of the structure shown.

How the values were obtained:
Format in all cases: functional
Pichia kudriavzevii [1] = experiment: Antifungal activity against Candida krusei E28 after 48 hrs by broth microdilution method; details: E28, 48 h
Trichosporon beigelii [2] = experiment: Antifungal activity against Trichosporon beigelii 1188 after 24 hrs by broth microdilution method; details: Trichosporon beigelii, 1188, 24 h
Mycobacterium kansasii [3] = experiment: Antimycobacterial activity against Mycobacterium kansasii
Candida tropicalis [4] = experiment: Antifungal activity against Candida tropicalis 156 after 48 hrs by broth microdilution method; details: Candida tropicalis, 156, 48 h
Mycobacterium avium [5] = experiment: Antimycobacterial activity against multidrug-resistant Mycobacterium avium 330/88 after 21 days by micromethod; details: 330/88, 504 h
Summary of the method: (§1)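 Micromethod in Sula semisynthetic medium, with compounds added as DMSO solutions at 1000, 500, 250, 125, 62, 32, 16, 8, 4, 2, 1, 0.5, 0.25. Inoculum dilutions: H37Rv 10^-3; M. avium 330/88 10^-5; M. kansasii 235/80 10^-4; M. kansasii 6509/96 10^-5. Incubated at 37 °C, read at 14 and 21 days, and at 7 days for M. kansasii. MIC was the lowest concentration inhibiting growth.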

[6] = system: Mycobacterium tuberculosis; experiment: Antimycobacterial activity against Mycobacterium tuberculosis H37Rv 331/88 after 21 days by micromethod; details: H37Rv 331/88, 504 h; summary of the method: as §1
Lichtheimia corymbifera [7] = experiment: Antifungal activity against Absidia corymbifera 272 after 24 hrs by broth microdilution method; details: Lichtheimia corymbifera, 272, 24 h
Mycobacterium kansasii [8] = experiment: Antimycobacterial activity against Mycobacterium kansasii 6509/96 after 14 days by micromethod; details: 6509/96, 336 h; summary of the method: as §1
Escherichia coli [9] = experiment: Antibacterial activity against Escherichia coli CCM 4517 after 24 hrs by broth microdilution method; details: CCM 4517, 24 h
Summary of the method: (§2)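 Broth microdilution following […], with twofold compound dilutions in Mueller-Hinton bouillon. Incubated 24 and 48 h at 35 °C in the dark in a humid atmosphere. MIC (IC80) was taken as ≥80% growth reduction versus control, read visually and photometrically.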

Staphylococcus aureus [10] = experiment: Antibacterial activity against Staphylococcus aureus CCM 4516/08 after 48 hrs by broth microdilution method; details: CCM 4516/08, 48 h; summary of the method: as §2
Enterococcus sp. [11] = experiment: Antibacterial activity against Enterococcus sp. J14365/08 after 24 hrs by broth microdilution method; details: J14365/08, 24 h; summary of the method: as §2
Lichtheimia corymbifera [12] = experiment: Antifungal activity against Absidia corymbifera 272 after 48 hrs by broth microdilution method; details: Lichtheimia corymbifera, 272, 48 h
Mycobacterium kansasii [13] = experiment: Antimycobacterial activity against Mycobacterium kansasii 235/80 after 14 days by micromethod; details: 235/80, 336 h; summary of the method: as §1
Candida albicans [14] = experiment: Antifungal activity against Candida albicans ATCC 44859 after 48 hrs by broth microdilution method; details: ATCC 44859, 48 h
Nakaseomyces glabratus [15] = experiment: Antifungal activity against Candida glabrata 20/I after 48 hrs by broth microdilution method
Mycobacterium kansasii [16] = experiment: Antimycobacterial activity against Mycobacterium kansasii 6509/96 after 21 days by micromethod; details: 6509/96, 504 h; summary of the method: as §1
Candida albicans [17] = experiment: Antifungal activity against Candida albicans ATCC 44859 after 24 hrs by broth microdilution method; details: ATCC 44859, 24 h
Staphylococcus aureus [18] = experiment: Antibacterial activity against Staphylococcus aureus CCM 4516/08 after 24 hrs by broth microdilution method; details: CCM 4516/08, 24 h; summary of the method: as §2
Mycobacterium avium [19] = experiment: Antimycobacterial activity against Mycobacterium avium
Klebsiella pneumoniae [20] = experiment: Antibacterial activity against Klebsiella pneumoniae D11750/08 after 24 hrs by broth microdilution method; details: D11750/08, 24 h; summary of the method: as §2
[21] = system: Mycobacterium tuberculosis; experiment: Antimycobacterial activity against Mycobacterium tuberculosis H37Rv 331/88 after 14 days by micromethod; details: H37Rv 331/88, 336 h; summary of the method: as §1
Nakaseomyces glabratus [22] = experiment: Antifungal activity against Candida glabrata 20/I after 24 hrs by broth microdilution method
Mycobacterium kansasii [23] = experiment: Antimycobacterial activity against Mycobacterium kansasii 6509/96 after 7 days by micromethod; details: 6509/96, 168 h; summary of the method: as §1
[24] = system: Trichophyton mentagrophytes; experiment: Antifungal activity against Trichophyton mentagrophytes after 48 hrs by broth microdilution method
Aspergillus fumigatus [25] = experiment: Antifungal activity against Aspergillus fumigatus 231 after 24 hrs by broth microdilution method; details: Aspergillus fumigatus, 231, 24 h
Mycobacterium kansasii [26] = experiment: Antimycobacterial activity against Mycobacterium kansasii 235/80 after 7 days by micromethod; details: 235/80, 168 h; summary of the method: as §1
Mycobacterium avium [27] = experiment: Antimycobacterial activity against multidrug-resistant Mycobacterium avium 330/88 after 14 days by micromethod; details: 330/88, 336 h; summary of the method: as §1
Mycobacterium kansasii [28] = experiment: Antimycobacterial activity against Mycobacterium kansasii 235/80 after 21 days by micromethod; details: 235/80, 504 h; summary of the method: as §1
Aspergillus fumigatus [29] = experiment: Antifungal activity against Aspergillus fumigatus 231 after 48 hrs by broth microdilution method; details: Aspergillus fumigatus, 231, 48 h
Staphylococcus aureus [30] = experiment: Antibacterial activity against methicillin-resistant Staphylococcus aureus H5996/08 after 24 hrs by broth microdilution method; details: H5996/08, 24 h; summary of the method: as §2
Enterococcus sp. [31] = experiment: Antibacterial activity against Enterococcus sp. J14365/08 after 48 hrs by broth microdilution method; details: J14365/08, 48 h; summary of the method: as §2
Pichia kudriavzevii [32] = experiment: Antifungal activity against Candida krusei E28 after 24 hrs by broth microdilution method; details: E28, 24 h
[33] = system: Staphylococcus epidermidis; experiment: Antibacterial activity against Staphylococcus epidermidis H6966/08 after 24 hrs by broth microdilution method; details: H6966/08, 24 h; summary of the method: as §2
Escherichia coli [34] = experiment: Antibacterial activity against Escherichia coli CCM 4517 after 48 hrs by broth microdilution method; details: CCM 4517, 48 h; summary of the method: as §2
[35] = system: Trichophyton mentagrophytes; experiment: Antifungal activity against Trichophyton mentagrophytes after 24 hrs by broth microdilution method
Candida tropicalis [36] = experiment: Antifungal activity against Candida tropicalis 156 after 24 hrs by broth microdilution method; details: Candida tropicalis, 156, 24 h
Trichosporon beigelii [37] = experiment: Antifungal activity against Trichosporon beigelii 1188 after 48 hrs by broth microdilution method; details: Trichosporon beigelii, 1188, 48 h
Staphylococcus aureus [38] = experiment: Antibacterial activity against methicillin-resistant Staphylococcus aureus H5996/08 after 48 hrs by broth microdilution method; details: H5996/08, 48 h; summary of the method: as §2
[39] = system: Mycobacterium tuberculosis; experiment: Antimycobacterial activity against drug-sensitive Mycobacterium tuberculosis
[40] = system: Staphylococcus epidermidis; experiment: Antibacterial activity against Staphylococcus epidermidis H6966/08 after 48 hrs by broth microdilution method; details: H6966/08, 48 h; summary of the method: as §2
Klebsiella pneumoniae [41] = experiment: Antibacterial activity against Klebsiella pneumoniae D11750/08 after 48 hrs by broth microdilution method; details: D11750/08, 48 h; summary of the method: as §2

## CC(=O)N[C@@H](Cc1ccccc1)C(=O)Oc1cc(Cl)ccc1C(=O)Nc1ccc(Cl)c(Cl)c1
Pichia kudriavzevii [1]
  MIC: > 125 µM
Trichosporon beigelii [2]
  MIC: 125 µM (≈ 63.2 µg/mL)
Mycobacterium kansasii [3]
  MIC: 1 µM (≈ 0.506 µg/mL)
Candida tropicalis [4]
  MIC: > 125 µM
Mycobacterium avium [5]
  MIC: 16 µM (≈ 8.09 µg/mL)
[6]
  MIC: 2 µM (≈ 1.01 µg/mL)
Lichtheimia corymbifera [7]
  MIC: 125 µM (≈ 63.2 µg/mL)
Mycobacterium kansasii [8]
  MIC: 2 µM (≈ 1.01 µg/mL)
Escherichia coli [9]
  MIC: 125 µM (≈ 63.2 µg/mL)
Staphylococcus aureus [10]
  MIC: > 125 µM
Enterococcus sp. [11]
  MIC: 125 µM (≈ 63.2 µg/mL)
Lichtheimia corymbifera [12]
  MIC: > 125 µM
Mycobacterium kansasii [13]
  MIC: 4 µM (≈ 2.02 µg/mL)
Candida albicans [14]
  MIC: > 125 µM
Nakaseomyces glabratus [15]
  MIC: > 125 µM
Mycobacterium kansasii [16]
  MIC: 4 µM (≈ 2.02 µg/mL)
Candida albicans [17]
  MIC: 125 µM (≈ 63.2 µg/mL)
Staphylococcus aureus [18]
  MIC: 125 µM (≈ 63.2 µg/mL)
Mycobacterium avium [19]
  MIC: 1 µM (≈ 0.506 µg/mL)
Klebsiella pneumoniae [20]
  MIC: > 125 µM
[21]
  MIC: 2 µM (≈ 1.01 µg/mL)
Nakaseomyces glabratus [22]
  MIC: > 125 µM
Mycobacterium kansasii [23]
  MIC: 1 µM (≈ 0.506 µg/mL)
[24]
  MIC: > 125 µM
Aspergillus fumigatus [25]
  MIC: 125 µM (≈ 63.2 µg/mL)
Mycobacterium kansasii [26]
  MIC: 4 µM (≈ 2.02 µg/mL)
Mycobacterium avium [27]
  MIC: 8 µM (≈ 4.05 µg/mL)
Mycobacterium kansasii [28]
  MIC: 4 µM (≈ 2.02 µg/mL)
Aspergillus fumigatus [29]
  MIC: > 125 µM
Staphylococcus aureus [30]
  MIC: 125 µM (≈ 63.2 µg/mL)
Enterococcus sp. [31]
  MIC: > 125 µM
Pichia kudriavzevii [32]
  MIC: > 125 µM
[33]
  MIC: 125 µM (≈ 63.2 µg/mL)
Escherichia coli [34]
  MIC: > 125 µM
[35]
  MIC: 62.5 µM (≈ 31.6 µg/mL)
Candida tropicalis [36]
  MIC: 125 µM (≈ 63.2 µg/mL)
Trichosporon beigelii [37]
  MIC: > 125 µM
Staphylococcus aureus [38]
  MIC: > 125 µM
[39]
  MIC: 1 µM (≈ 0.506 µg/mL)
[40]
  MIC: > 125 µM
Klebsiella pneumoniae [41]
  MIC: > 125 µM

## CC(=O)N[C@@H](Cc1ccccc1)C(=O)Oc1cc(Cl)ccc1C(=O)Nc1ccc(C(F)(F)F)cc1
Pichia kudriavzevii [1]
  MIC: > 125 µM
Trichosporon beigelii [2]
  MIC: 125 µM (≈ 63.1 µg/mL)
Mycobacterium kansasii [3]
  MIC: 1 µM (≈ 0.505 µg/mL)
Candida tropicalis [4]
  MIC: > 125 µM
Mycobacterium avium [5]
  MIC: 32 µM (≈ 16.2 µg/mL)
[6]
  MIC: 16 µM (≈ 8.08 µg/mL)
Lichtheimia corymbifera [7]
  MIC: 62.5 µM (≈ 31.6 µg/mL)
Mycobacterium kansasii [8]
  MIC: 8 µM (≈ 4.04 µg/mL)
Escherichia coli [9]
  MIC: > 125 µM
Staphylococcus aureus [10]
  MIC: > 125 µM
Enterococcus sp. [11]
  MIC: 125 µM (≈ 63.1 µg/mL)
Lichtheimia corymbifera [12]
  MIC: > 125 µM
Mycobacterium kansasii [13]
  MIC: 4 µM (≈ 2.02 µg/mL)
Candida albicans [14]
  MIC: > 125 µM
Nakaseomyces glabratus [15]
  MIC: > 125 µM
Mycobacterium kansasii [16]
  MIC: 8 µM (≈ 4.04 µg/mL)
Candida albicans [17]
  MIC: > 125 µM
Staphylococcus aureus [18]
  MIC: 125 µM (≈ 63.1 µg/mL)
Mycobacterium avium [19]
  MIC: 1 µM (≈ 0.505 µg/mL)
Klebsiella pneumoniae [20]
  MIC: > 125 µM
[21]
  MIC: 8 µM (≈ 4.04 µg/mL)
Nakaseomyces glabratus [22]
  MIC: > 125 µM
Mycobacterium kansasii [23]
  MIC: 4 µM (≈ 2.02 µg/mL)
[24]
  MIC: > 125 µM
Aspergillus fumigatus [25]
  MIC: 62.5 µM (≈ 31.6 µg/mL)
Mycobacterium kansasii [26]
  MIC: 4 µM (≈ 2.02 µg/mL)
Mycobacterium avium [27]
  MIC: 16 µM (≈ 8.08 µg/mL)
Mycobacterium kansasii [28]
  MIC: 4 µM (≈ 2.02 µg/mL)
Aspergillus fumigatus [29]
  MIC: > 125 µM
Staphylococcus aureus [30]
  MIC: 125 µM (≈ 63.1 µg/mL)
Enterococcus sp. [31]
  MIC: > 125 µM
Pichia kudriavzevii [32]
  MIC: 62.5 µM (≈ 31.6 µg/mL)
[33]
  MIC: 125 µM (≈ 63.1 µg/mL)
Escherichia coli [34]
  MIC: > 125 µM
[35]
  MIC: 125 µM (≈ 63.1 µg/mL)
Candida tropicalis [36]
  MIC: > 125 µM
Trichosporon beigelii [37]
  MIC: > 125 µM
Staphylococcus aureus [38]
  MIC: > 125 µM
[39]
  MIC: 1 µM (≈ 0.505 µg/mL)
[40]
  MIC: > 125 µM
Klebsiella pneumoniae [41]
  MIC: > 125 µM
